# From PMC5901702 (Journal of biomolecular screening, 2012)
# Assays:
# pronase E = test: Target specificity: pronase E activity with a-factor–based peptide; format: biochemical; details: 100 µM compound; relative to DMSO control = 100%
# How it was run: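 Single-dose specificity assay with a-factor–based fluorogenic peptide (50 µM) in 0.1 M KPi pH 7.6. Ste23p was used at 10 µg/mL and 30 °C; trypsin and pronase E at 0.5 µg/mL each under the 37 °C HTS conditions. Enzymes were preincubated 10 min with 100 µM compound. Triplicate rates were normalized by trypsin/pronase full digestion and given relative to DMSO control (100%).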
# rat IDE [1] = biological target: T1, rat IDE (Rattus norvegicus, UniProt P35559); test: Insulin competition with a-factor–based substrate on rat IDE; format: biochemical; details: 100 µM compound; […] (IC50) insulin; 0.1 M KPi
# T1 sequence (P35559 1-1019): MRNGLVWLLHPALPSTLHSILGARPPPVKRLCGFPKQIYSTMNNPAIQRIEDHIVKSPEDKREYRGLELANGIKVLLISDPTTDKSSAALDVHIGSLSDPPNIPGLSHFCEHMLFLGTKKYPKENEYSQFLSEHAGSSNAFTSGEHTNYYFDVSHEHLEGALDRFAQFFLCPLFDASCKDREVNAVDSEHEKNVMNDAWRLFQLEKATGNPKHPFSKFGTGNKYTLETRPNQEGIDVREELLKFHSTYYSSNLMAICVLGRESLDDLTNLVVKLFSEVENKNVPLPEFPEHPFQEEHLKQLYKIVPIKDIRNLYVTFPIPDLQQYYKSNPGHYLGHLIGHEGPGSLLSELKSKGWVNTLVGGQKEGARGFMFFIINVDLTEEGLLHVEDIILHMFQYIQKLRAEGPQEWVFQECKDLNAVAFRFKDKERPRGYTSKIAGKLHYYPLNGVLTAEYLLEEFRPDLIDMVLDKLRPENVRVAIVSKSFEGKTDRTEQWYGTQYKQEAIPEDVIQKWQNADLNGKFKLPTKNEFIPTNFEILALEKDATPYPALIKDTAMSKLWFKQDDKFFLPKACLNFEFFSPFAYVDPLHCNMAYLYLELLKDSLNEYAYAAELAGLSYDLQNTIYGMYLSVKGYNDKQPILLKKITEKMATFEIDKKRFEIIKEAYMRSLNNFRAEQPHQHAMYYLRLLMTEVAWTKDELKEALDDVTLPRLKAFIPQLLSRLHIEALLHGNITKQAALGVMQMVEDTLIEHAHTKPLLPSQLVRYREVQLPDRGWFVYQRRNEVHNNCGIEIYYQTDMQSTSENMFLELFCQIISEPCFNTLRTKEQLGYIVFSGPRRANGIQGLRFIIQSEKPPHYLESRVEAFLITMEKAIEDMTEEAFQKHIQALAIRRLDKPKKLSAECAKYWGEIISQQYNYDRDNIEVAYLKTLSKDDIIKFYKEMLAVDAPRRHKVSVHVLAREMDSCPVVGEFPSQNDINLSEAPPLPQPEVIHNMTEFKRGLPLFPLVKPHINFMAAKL
# yeast Rce1p = biological target: T2, yeast Rce1p (Saccharomyces cerevisiae, UniProt Q03530); test: Target specificity: Rce1p activity; format: biochemical; details: 100 µM compound; relative to DMSO control = 100%
# T2 sequence (Q03530 1-315): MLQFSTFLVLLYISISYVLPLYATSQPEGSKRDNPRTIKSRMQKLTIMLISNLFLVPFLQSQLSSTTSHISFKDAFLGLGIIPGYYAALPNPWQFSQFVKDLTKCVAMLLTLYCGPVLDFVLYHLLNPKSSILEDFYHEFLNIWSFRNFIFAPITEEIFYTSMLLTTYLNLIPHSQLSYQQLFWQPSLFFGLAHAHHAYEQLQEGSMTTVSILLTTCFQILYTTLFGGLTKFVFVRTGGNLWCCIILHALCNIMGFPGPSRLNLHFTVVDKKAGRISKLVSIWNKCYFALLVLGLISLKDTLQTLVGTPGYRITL
# How it was run: (§1)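 Yeast-derived microsomes (250 µg/mL) enriched for Rce1p or Ste24p were preincubated 10 min with 100 µM compound. They were assayed with an internally quenched fluorogenic farnesylated K-Ras C-terminus–based peptide, read at 320/420 nm ex/em. Rates were in triplicate, normalized by trypsin/pronase complete digestion, and expressed relative to DMSO control (100%).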
# [2] = tested on: yeast y272 cotransformed with pWS192 and pWS496; test: Yeast toxicity assay; format: cell-based; details: for yeast saturation density relative to DMSO-treated control: 100 µM compound, 44 h at 30 °C; for yeast saturation density relative to DMSO-treated culture: lower concentrations of compounds
# How it was run: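 Saturated starter culture of y272 carrying pWS192 (MFA1) and pWS496 (PGK-driven HA-tagged rat IDE) was diluted 1:2000 into SC-UW and treated with DMSO or compound (100 µM, or lower empirically chosen doses), in triplicate. Cultures were grown 44 h at 30 °C, or 72 h where needed.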
# yeast Ste24p = biological target: T3, yeast Ste24p (Saccharomyces cerevisiae, UniProt P47154); test: Target specificity: Ste24p activity; format: biochemical; details: 100 µM compound; relative to DMSO control = 100%
# T3 sequence (P47154 1-453): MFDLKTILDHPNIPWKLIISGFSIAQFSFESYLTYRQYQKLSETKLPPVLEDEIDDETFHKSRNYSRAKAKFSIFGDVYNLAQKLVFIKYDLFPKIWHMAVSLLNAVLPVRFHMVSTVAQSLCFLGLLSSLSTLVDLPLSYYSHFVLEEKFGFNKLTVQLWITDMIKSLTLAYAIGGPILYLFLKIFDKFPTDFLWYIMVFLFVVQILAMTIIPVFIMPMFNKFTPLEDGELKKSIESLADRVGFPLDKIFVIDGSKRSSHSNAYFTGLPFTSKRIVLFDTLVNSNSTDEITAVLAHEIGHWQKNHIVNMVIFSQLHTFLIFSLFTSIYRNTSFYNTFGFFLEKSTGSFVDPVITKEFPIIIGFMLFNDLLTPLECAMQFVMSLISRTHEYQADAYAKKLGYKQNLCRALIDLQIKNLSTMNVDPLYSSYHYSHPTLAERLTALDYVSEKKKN
# How it was run: as §1
# rat IDE [3] = biological target: T1, rat IDE; test: Native PAGE mobility shift of rat IDE; format: binding; details: 100 µM compound; 60 min at 37 °C
# How it was run: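 Rat IDE was preincubated 60 min at 37 °C with compound (100 µM) or ATP (3 mM). It was mixed 1:1 with 2× native sample buffer (0.6 M Tris-HCl pH 6.8, 20% glycerol, bromophenol blue), run on 10% native PAGE at 4 °C and silver-stained.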
# rat IDE [4] = biological target: T1, rat IDE; test: ATP effect on rat IDE activity and activators; format: biochemical; details: Tris/BSA, 1 mM ATP
# How it was run: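 Rat IDE (87.7 nM) with 50 µM a-factor–based internally quenched fluorogenic substrate in 50 mM Tris pH 7.5 containing BSA and 1 mM ATP. Compounds were used at optimal levels taken from Tris/BSA dose-response curves. ATP titration (0–10 mM) was also run in 0.1 M KPi pH 7.6 or Tris/BSA. Activity is % of water- or DMSO-treated control, n = 4.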
Compound,% Activity Pronase (pronase E) [%],ability to stimulate IDE activity in presence of insulin (rat IDE [1]),% Activity Rce1p (yeast Rce1p) [%],yeast saturation density relative to DMSO-treated control [2],% Activity Ste24p (yeast Ste24p) [%],native PAGE mobility shift of IDE (rat IDE [3]),activation over the ATP-only condition (rat IDE [4]; compound 125 µM),yeast saturation density relative to DMSO-treated culture ([2]; 44 h) [%],% activity relative to ATP-only condition (rat IDE [4]; compound 500 µM) [%],yeast culture density relative to DMSO-treated culture ([2]; incubation extended to 72 h) [%],"saturated growth of treated yeast cultures ([2]; lowest concentration evaluated 12.5 µM, 44 h)"
O=S(=O)(O)CCCc1cccc2ccccc12 [Compound 1],100.9 ± 0.1,retained their ability to stimulate IDE activity,89.7 ± 3.8,> 90%,97.2 ± 12.7,,,,,,
Cn1ncc2c(NCCc3ccccc3)nc(Cl)nc21 [Compound 2],89.2 ± 0.6,,83.2 ± 3.4,,93.0 ± 6.8,,,,,,
O=S(=O)(O)c1cc(O)c2c(O)c(N=Nc3cccc4ccccc34)c(S(=O)(=O)O)cc2c1 [Compound 3],103.8 ± 0.1,retained their ability to stimulate IDE activity,,> 90%,,did not reveal a mobility shift,approximately 25%,,,,
Nc1nc(SCc2ccccc2Cl)cc(C(=O)O)n1 [Compound 5],,retained their ability to stimulate IDE activity,101.2 ± 11.0,,131.4 ± 18.8,,,> 90,> 250,,
O=C(CCN1CC2CCC(CC2)C1)c1cccs1 [Compound 6],104.4 ± 0.0,,90.1 ± 1.0,completely inhibited growth,98.6 ± 9.9,noticeable shift,,> 90,,,
O=C(O)c1ccc(Oc2nc3ccccc3s2)cc1 [Compound 7],104.3 ± 0.9,retained their ability to stimulate IDE activity,89.6 ± 2.4,,92.8 ± 13.1,,,,,> 85,did not achieve saturated growth
O=[N+]([O-])/C=C/c1cc2ccccc2[nH]1 [Compound 8],93.3 ± 1.8,,,completely inhibited growth,89.2 ± 10.7,noticeable shift,,> 90,,,
